PTEN del growth: PTEN-deleted cell growth suppression. HCT116 PTEN-null viability, CellTiter-Glo, 60 h; stronger effect = lower value. viability, % at 10 µM. 1.2% of 140,000 active. AID 827;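 active = viability at or below a set limit, 4 SD under the median of all tested compounds, cut at about 3.7% in these data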;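 also: PTEN knockout HCT116 line with beta catenin targeted HCT116 as companion control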
HUVEC inhibit: human endothelial cell proliferation inhibition. HUVEC proliferation, CellTiter-Glo luminescence, 72 h; stronger effect = lower value. viability, % at 10 µM (by protocol). 1.1% of 86,000 active. AID 648;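 active = viability at or below 30%; inactive = viability above 30%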
Fibroblast inh: blocks proliferation of human lung fibroblasts; AID 719; LL 47 human lung fibroblast viability, ATP luminescence; stronger effect = lower value; viability, % at 10 µM; 1.1% of 85,000 active;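 active = viability at or below 50% in the single dose screen; inactive = viability above 50%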;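 also: compound exposure lasted 72 h before the ATP readout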
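Assay system: human lung fibroblast line LL 47, low passage. Input: 1,150 fibroblasts seeded per well. Times: overnight cell rest, 72 h compound treatment at 37 °C. Evaluation: % viability of median cell-only signal. Technique: luminescent ATP detection, CellTiter-Glo. Control set: cell-only wells, no compound.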
H69AR inhibit: growth inhibitors of human H69AR lung tumor cells; H69AR lung tumor viability, ATP luminescence, 72 h; stronger effect = lower value; viability, % at 10 µM; 6% of 85,000 active; AID 598;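 active = viability at or below 40%; inactive = viability above 40%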;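 also: multidrug resistant small cell line overexpressing MRP-1 efflux transporter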
bCat KO growth: beta-catenin-lacking colon tumor cell growth suppression. HCT116 beta-catenin knockout viability, CellTiter-Glo, 60 h; stronger effect = lower value. viability, % at 10 µM. 1.5% of 140,000 active. AID 818;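 active = viability at or under a set limit, the compound median less 4 SD, cut at about 6% in these data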
Of the large screens only hits and unclear results are named; the others gave an inactive call. The full list was thinned out, with hits kept by preference.

CCOCCCn1c(N)c(C(=O)Nc2sc3c(c2C(=O)OC)CCCC3)c2nc3ccccc3nc21	none (no result: HUVEC inhibit, Fibroblast inh, H69AR inhibit)
CCCCn1c(=O)c(C(=O)Nc2nc3ccccc3[nH]2)c(O)c2ccccc21	H69AR inhibit 8.5 (no result: PTEN del growth, bCat KO growth)
CCCCn1c(O)c(C(C)=NCCc2ccccc2)c(=O)[nH]c1=O	none
CCCCCn1c(N)c(C(=O)NCCN2CCOCC2)c2nc3ccccc3nc21	H69AR inhibit 30
N#CC1=C(N)Oc2c(c(=O)oc3ccccc23)C1c1ccc(OC(=O)N2CCOCC2)cc1 (stereo not given)	none (no result: PTEN del growth, bCat KO growth)
CCCCn1c(O)c(C(C)=NC(C)c2ccccc2)c(=O)[nH]c1=O (stereo not given)	H69AR inhibit 28
Clc1ccc(COC(Cn2ccnc2)c2ccc(Cl)cc2Cl)c(Cl)c1 (stereo not given)	H69AR inhibit 2.3
CCCNC(=O)c1c(N)n(CC2CCCO2)c2nc3ccccc3nc12 (stereo not given)	none
CCCCCCn1c(N)c(C(=O)NCCN2CCOCC2)c2nc3ccccc3nc21	PTEN del growth 1.4, HUVEC inhibit 28, H69AR inhibit 1.5
Nc1c(C(=O)NCc2ccco2)c2nc3ccccc3nc2n1Cc1ccccc1	none (no result: HUVEC inhibit, Fibroblast inh, H69AR inhibit)
CCOc1ccc(-n2c(O)c(C=NCCCn3ccnc3)c(=O)[nH]c2=O)cc1	none
CCCCn1c(O)c(C(CC)=NC(C)c2ccccc2)c(=O)[nH]c1=O (stereo not given)	H69AR inhibit 17
CC12CCC3C(CC=C4CC(O)CCC43C)C1C/C(=C\c1ccccc1F)C2=O (stereo not given)	none (no result: HUVEC inhibit, Fibroblast inh, H69AR inhibit)
CC(C)OC(=O)C1C(=O)NC2(C)CC1c1ccccc1O2 (stereo not given)	none
CC(=O)[C@@]1(O)CC[C@H]2[C@@H]3CC=C4C[C@@H](O)CC[C@]4(C)[C@H]3CC[C@@]21C	none
CCCCOCCCn1c(N)c(C(=O)OCCOC)c2nc3ccccc3nc21	none
CCCCNC(=O)c1c(N)n(Cc2ccc3c(c2)OCO3)c2nc3ccccc3nc12	H69AR inhibit 5.1
CCOc1ccc(-n2c(O)c(C=Nc3ccc(N(CC)CC)cc3)c(=O)[nH]c2=O)cc1	none
CCCCn1c(O)c(C(CC)=Nc2ccc(OC)cc2OC)c(=O)[nH]c1=O	H69AR inhibit 34
Nc1c(C(=O)NCc2ccco2)c2nc3ccccc3nc2n1CCN1CCOCC1	H69AR inhibit 39
O=c1c2ccccc2nc(-c2ccoc2)n1-c1ccccc1	none
O=C(CCN1C(=O)COc2ccccc21)N1CCC2(CC1)OCCO2	none
COc1ccc(-c2nc3ccccc3c(=O)n2-c2cccnc2)cc1	none (no result: HUVEC inhibit, Fibroblast inh, H69AR inhibit)
O=C1CN=C(c2cccs2)c2c(sc3c2CCCC3)N1	H69AR inhibit 21
COc1ccc(CCNC(=O)c2c(N)n(CCN3CCOCC3)c3nc4ccccc4nc23)cc1OC	H69AR inhibit 12
CCOc1ccccc1-n1c(O)c(C=Nc2ccc(N(CC)CC)cc2)c(=O)[nH]c1=O	H69AR inhibit 19
CCN(CC)c1ccc(N=Cc2c(O)n(-c3ccccc3C)c(=O)[nH]c2=O)cc1	none
CCN(CC)c1ccc(N=Cc2c(O)n(Cc3ccccc3)c(=O)[nH]c2=O)cc1	H69AR inhibit 17
Cc1nc2sccc2c(=O)n1-c1ccccc1Cl	none (no result: HUVEC inhibit, Fibroblast inh, H69AR inhibit)
CCCCn1c(O)c(C(CC)=NCc2cccnc2)c(=O)[nH]c1=O	none
S=C1NCCN1	none
CC(C)CCn1c(=O)c(C(=O)Nc2ccccc2S(N)(=O)=O)c(O)c2ccccc21	H69AR inhibit 7.4
CC(C)OCCCNC(=O)c1c(N)n(CC2CCCO2)c2nc3ccccc3nc12 (stereo not given)	none
Cc1nn(C)cc1/C=C1/CC2C3CC=C4CC(O)CCC4(C)C3CCC2(C)C1=O (stereo not given)	H69AR inhibit 9.0 (no result: PTEN del growth, bCat KO growth)
CCCCn1c(N)c(C(=O)OCC2CCCO2)c2nc3ccccc3nc21 (stereo not given)	none
COc1ccc(C(C)=O)cc1CC(C(=O)c1ccccc1)N(C)C (stereo not given)	none (no result: HUVEC inhibit, Fibroblast inh, H69AR inhibit)
CCOC(=O)/C(CCCN(CC)CC)=N\O	none
C=CCn1c(O)c(C(C)=Nc2ccc(N(CC)CC)cc2)c(=O)[nH]c1=O	H69AR inhibit 20
CCCCn1c(=O)c(C(=O)Nc2cnccn2)c(O)c2ccccc21	Fibroblast inh 48, H69AR inhibit 14
COCCCn1c(N)c(C(=O)NCCC(C)C)c2nc3ccccc3nc21	PTEN del growth 2.7, H69AR inhibit 18, bCat KO growth 1.6
CCOC(=O)c1c(NC(=O)c2c(N)n(CCCOC)c3nc4ccccc4nc23)sc2c1CCCC2	H69AR inhibit 11, bCat KO growth 4.0
